The campaign covered roughly 310,000 compounds. About 2,800 (0.9%) were called active.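 The calls were made as follows: active = B-score of the integrated calcium signal more than 4 SD below the library mean, with starting fluorescence not abnormally high; inactive = the rest.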 This excerpt belongs to a sample that is enriched for actives.

The test can be described thus: enhancers of RGS4 function in calcium signaling – cell-based, HEK293 M3R inducible RGS4, calcium flux, primary screen (AID 463111).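 As to B-score: negative B-score means reduced calcium response which marks RGS4 activation or potentiation.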 The conditions noted are these: HEK293 M3R/inducible RGS4, carbachol calcium flux Fluo4, at 10 µM; stronger effect = lower value. Summed up: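 Material: M3R-expressing HEK293 line, RGS4 induced by doxycycline | Schedule: Overnight RGS4 induction, 30 min dye load 37 °C, 20 min compound RT | Measured by: Fluo4 fluorescence kinetic imaging of calcium | Read-out: Integrated calcium ratio converted to B score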
In the case of `CN(C)CCCN(C(=O)c1ccc(S(=O)(=O)N2CCCCCC2)cc1)c1nc2ccc(Br)cc2s1`, the B-score entry is “inactive”.
To `Cc1nn(Cc2ccc(C(=O)N3N=C(C(F)F)CC3(O)C(F)F)cc2)c(C)c1[N+](=O)[O-]` (stereo not drawn) belongs “inactive”; to `N/C(Cc1ccc([N+](=O)[O-])cc1)=N\OC(=O)COc1ccc2ccccc2c1`, -7.23 (active); to `CC(NCCc1ccc(S(N)(=O)=O)cc1)C(=O)NCc1ccccc1` (stereo not drawn), “inactive”.
With `Cc1cc(NC(=O)COC(=O)c2ccc(F)c(S(=O)(=O)N3CCOCC3)c2)no1` the entry was “inactive”; with `COc1ccc(C(=O)/C=C/c2ccc(-c3ccccc3)cc2)cc1CSCC(=O)O`, -7.93 (active).
With `Nc1cc(N)nc(SCc2ccc(Cl)cc2)n1` the entry was “inactive”; with `COC(=O)c1ccccc1NC(=O)Cn1nc(C(F)(F)F)c2c1CCC2`, “inactive”; with `Cc1cccc(C(=O)Nc2ccc(C(=O)/C=C/c3cccs3)cc2)c1`, -10.5 (active).
In the case of `COc1cccc2sc(N(CCCN(C)C)C(=O)CCS(=O)(=O)c3ccccc3)nc12`, the B-score entry is “inactive”.
Turning to `O=C1c2ccccc2C(=O)N1c1cccc2ccccc12`, the B-score entry is “inactive”.
As to `O=C(Nc1ccc2c(c1)OCO2)C1CC(c2c(F)cccc2Cl)=NO1` (stereo not drawn), the B-score entry was “inactive”.
As for `COc1ccccc1NC(=O)COC(=O)c1ccccc1SCC(=O)N1CCCC1`, the B-score entry was “inactive”.
With `CCC(C(=O)OC)n1cnc2scc(-c3ccc(C)cc3)c2c1=O` (stereo not drawn) the entry was “inactive”; with `CCn1c(SC)nc(O)c(C(c2ccc(OC)c(O)c2)c2c(O)nc(SC)n(CC)c2=O)c1=O`, “inactive”; with `CCc1cccc(CC)c1NC(=O)COc1ccccc1C(=O)c1cc(C#N)c(=O)n(C2CCCCC2)c1`, “inactive”.
`COc1ccc(/C=C2/SC(=O)N(CCCCCC(=O)Nc3ccccc3C(=O)O)C2=S)cc1`: the B-score result was “inactive”.
With `CCC1C=C(c2ccccc2)C=CN=C1N(CC)CC` (stereo not drawn) the figure was -10.2 (active); with `CC1=C(C(=O)OC2CCCCC2)C(c2cccnc2)n2ncnc2N1` (stereo not drawn), “inactive”.
Turning to `CCCOc1ccc(C(=O)C(CCC(CNCC)C(=O)c2ccc(OCCC)cc2)CNCC)cc1` (stereo not drawn), the B-score was -8.07 (active).
To `O=C(CSCc1ccc(Br)cc1)Nc1ccc(S(=O)(=O)N2CCCCCC2)cc1` belongs “inactive”; to `CCCN(CCc1ccccc1)C1CCc2c(O)cccc2C1` (stereo not drawn), -10.2 (active); to `COc1ccc(N(CC(=O)Nc2cc(OC)ccc2OC)S(=O)(=O)c2c(C)noc2C)cc1`, “inactive”.
For the molecule `Cc1ccc(S(=O)(=O)NCc2csc(C)n2)c(C)c1`, the B-score result was “inactive”.
For `Cc1ccc(-c2nc(CS(=O)(=O)CC(=O)NCc3ccc4c(c3)OCO4)c(C)o2)cc1`, the B-score entry was “inactive”.
With `Cc1cc(NC(=O)CCN2CCN(Cc3ccccc3)CC2)ccc1Br` the entry was “inactive”; with `O=C(Cc1ccc(F)cc1)N1CCN=C1SCc1cccc([N+](=O)[O-])c1`, “inactive”; with `CCOC(=O)c1c(NC(=O)NC(C)(C)C)sc2c1CCN(C)C2`, -8.36 (active).
